# Bioassay records (PubChem BioAssay)
# Rows were chosen to be rich in hits. Some 3.8% of all compounds tested hit in one or more screens of this group.
# INS promoter inh: TRM-6 insulin promoter activity inhibition; TRM-6 cells (human fetal islet line), insulin promoter-eGFP reporter, imaging; reporter expression induced with tamoxifen; inhibition, % at 2 µM; hit rate 0.9% among 130,000;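 active means inhibition above the mean plus 3 SD, with well images judged a real hit on visual review, cut at about 60% in these data, passing the limit was not always enough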
# RAM inhibit: yeast RAM network inhibition; hit rate 1.8% among 190,000; AID 868; inhibition, % at 50 µM; S. cerevisiae dse1pr::URA3 reporter, 5-FOA growth OD615, 2 d; analog-sensitive cbk1-as2 kinase mutant strain;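 active means inhibition above a set limit, 3 SD over mean compound inhibition, cut at about 8.4% in these data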;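 further: 0% = DMSO-only wells with no growth and 100% = 10 µM 1-NA-PP1 full growth; inhibition rescues growth on 5-FOA so higher OD means more RAM inhibition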
# NPY-Y2 PAM-ag: human NPY-Y2 potentiation or agonism, primary screen; P49146; activation, % at 3.6 µM; cells expressing NPY-Y2, potentiator/agonist read-out; AID 1359; hit rate 0.45% among 220,000; in the data active means activation above about 27%;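 further: cells stimulated with NPY near EC25 plus isoproterenol at EC100; 0% = vehicle plus submaximal agonist and 100% = vehicle plus saturating agonist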
# Target sequence (P49146 whole entry, looked up): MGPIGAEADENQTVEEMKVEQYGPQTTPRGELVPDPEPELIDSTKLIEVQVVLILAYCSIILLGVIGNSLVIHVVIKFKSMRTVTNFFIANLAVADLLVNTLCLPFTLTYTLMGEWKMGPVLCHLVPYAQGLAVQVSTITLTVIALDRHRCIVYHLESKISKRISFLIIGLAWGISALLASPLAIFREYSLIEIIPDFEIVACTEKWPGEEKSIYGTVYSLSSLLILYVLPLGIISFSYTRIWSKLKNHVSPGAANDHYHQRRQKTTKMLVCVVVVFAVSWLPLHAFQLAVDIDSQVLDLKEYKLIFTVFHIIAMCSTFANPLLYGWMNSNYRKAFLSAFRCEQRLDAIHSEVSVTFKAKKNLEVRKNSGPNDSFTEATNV
# NPY-Y1 PAM-ag: potentiates or activates human NPY-Y1 receptor; P25929; NPY-Y1 expressing cells, potentiator/agonist activation; activation, % at 3.6 µM; hit rate 0.37% among 220,000; in the data active means activation above about 33%, passing the limit was not always enough;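 further: cells stimulated with NPY at EC10 then isoproterenol at EC100; 0% = low agonist plus stimulus and 100% = saturating agonist plus stimulus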
# NPY-Y1 antag: blocks the human neuropeptide Y Y1 receptor | HEK293-CNG Y1 cells, membrane potential fluorescence; NPY at EC95, then isoproterenol | inhibition, % at 3.6 µM | hit rate 1% among 200,000;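 active means inhibition above the campaign mean inhibition of all tested compounds plus 3 SD, cut at about 20% in these data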;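 further: 0% = DMSO wells given NPY plus isoproterenol and 100% = isoproterenol alone without NPY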
#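 Material: HEK293 cells with Y1 receptor plus CNG channel; times: compound incubation 1 h at room temperature, readout 45 min post-stimulation; signal: fluorescence, membrane potential probe; read-out basis: fluorescence ratio normalized to % inhibition between controls; benchmarks: full-block control isoproterenol-only wells, zero-block control NPY plus isoproterenol wells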
# NPY Y2 blocker: NPY-Y2 (human) receptor antagonism; NPY-Y2 expressing cells, antagonist mode; inhibition, % at 2.7 µM; hit rate 0.99% among 140,000; AID 793; in the data active means inhibition above about 17%;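 further: 0% = vehicle with agonist challenge and 100% = reference antagonist with challenge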
# Starred values were filed as active, the others as inactive; ? = inconclusive; · = no result shown.
SMILES,INS promoter inh,RAM inhibit,NPY-Y2 PAM-ag,NPY-Y1 PAM-ag,NPY-Y1 antag,NPY Y2 blocker
Cc1cc(NC(=O)c2cc(C(C)C)on2)nn1Cc1ccc(Cl)cc1,·,9.3*,9,-5,8,6
CCc1sc(N(C(=O)Cc2ccccc2)c2ccc(F)cc2)nc1-c1ccccc1,-3,9.1*,-5,8,1,0
O=C(O)c1ccccc1C(=O)NC1CCCCNC1=O (centres undefined),·,·,-8,13,·,·
c1ccc(-c2noc(-c3cccnc3)n2)nc1,89*,0,14,5,-4,1
Cc1ccc(CN(Cc2ccco2)S(=O)(=O)c2ccc(S(=O)(=O)NCC3CCCO3)cc2)cc1 (centres undefined),0,9.3*,-12,-7,2,3
O=C(Nc1nnc(COc2ccc(Cl)cc2)s1)c1cccs1,80*,2,-3,-7,-3,3
N#CCSc1nc2ccccc2c(=O)n1C1CCCCC1,-73,2,-3,1,21*,·
CN(C)c1ccc(/C=N/NC(=O)c2cccc(C(=O)N/N=C/c3ccc(N(C)C)cc3)n2)cc1,19,9.9*,-8,0,-2,·
CCOC(=O)N=Nc1c(O)n(Cc2ccccc2)c2ccccc12,·,11*,-1,4,-2,·
COC(=O)CN1C(=S)N(Cc2ccccc2)C(=O)C1CC(=O)Nc1ccc(Br)cc1 (centres undefined),46,6,35*,44*,-12,-7
CCn1c(SCc2nc3ccccc3c(=O)[nH]2)nc2ccccc2c1=O,-69,2,-6,-12,19,6
Cc1cc(Br)ccc1OCCCCN1CCCCC1,·,1,-6,1,11,·
CC(=O)N(Cc1ccco1)C1(C(=O)NC2CCCCC2)CCCCC1,-29,-1,-3,19,10,5
Cc1ccc(C(=O)CNc2ccccc2C)cc1,12,1,9,-3,2,1
CC(NC(=O)C(=O)N/N=C\c1ccc([N+](=O)[O-])cc1)c1ccccc1 (centres undefined),·,3,2,8,-3,·
COc1cccc(N=Nc2c(N)[nH]n3c(=O)c4c(nc23)CCCC4)c1,·,1,-9,-5,-2,·
N/C(=N\S(=O)(=O)c1cccs1)c1ccccc1,17,0,-10,-12,6,7
COc1ccc(CNC(=O)COC(=O)c2n[nH]c3ccccc23)cc1,0,10*,10,-5,1,3
O=C(CCn1c(=O)[nH]c2ccccc2c1=O)N1CCN(c2cccc(C(F)(F)F)c2)CC1,·,2,-3,10,4,3
O=C(OC1CCCCC1)c1ccc2c(c1)C1C=CCC1C(C(=O)O)N2 (centres undefined),·,11*,2,0,-5,0
N#Cc1c(-c2ccco2)cc(C2CC2)nc1SCC(=O)c1ccccc1,·,8.7*,-7,-7,6,4
COc1ccc(/C=C2\CCCC3C2=NN(C(=O)CSc2ncn[nH]2)C3c2ccc(OC)cc2)cc1 (centres undefined),-72,8.4*,-1,13,-5,9
Cc1cccc(Cn2c(C)nc3c(N)c(C)c(C)cc32)c1,21,1,1,-6,1,·
O=C(O)CCC(=O)N(Cc1ccco1)C1CC(=O)N(c2ccccc2)C1=O (centres undefined),·,·,-3,5,·,·
S=C(Nc1ccc(Oc2ccccc2)cc1)NC1CCCCCC1,·,11*,2,13,1,-1
N#CCCn1cc(C(=O)Nc2ccc(C(=O)O)cc2)c(-c2ccc([N+](=O)[O-])cc2)n1,·,8.8*,-6,-10,-3,·
Cc1ccccc1-n1c(SCC(=O)c2c(N)n(C)c(=O)n(C)c2=O)nnc1-c1cccnc1,-23,4,15,9,-3,1
COc1ccc(-c2cc(C(F)(F)F)nc(SCCC(=O)N3CCCC3)n2)cc1,?,8.8*,1,-22,1,-2
Cc1sc(N/N=C/c2cc([N+](=O)[O-])ccc2O)nc1-c1ccccc1,24,2,5,-21,0,·
O=C(NCCc1c[nH]c2ccccc12)/C(=C/c1cccnc1)NC(=O)c1cccs1,·,2,-7,-5,5,·
